# Data reported in ChEMBL document CHEMBL3352584, “Novel DNA gyrase inhibiting spiropyrimidinetriones with a benzisoxazole scaffold: SAR and in vivo characterization” (J Med Chem, 2014).
# Tests used:
# [1] = Fraction unbound in rat plasma at 10 uM after 16 hrs by LC-MS/MS analysis; type: ADME, cell-free
# Summary of the method: (§1)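 Compound at 10 μM in human, rat or mouse plasma, equilibrium dialysis against buffer at 37 °C for 16 h. Buffer and plasma concentrations measured by LC-MS/MS, and the free fraction taken from their ratio.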
# Streptococcus pneumoniae [2] = test: Antimicrobial activity against Streptococcus pneumoniae 2485 harboring GyrA S81F mutant, GyrB D160E/T329A mutant and ParC S79F mutant by broth microdilution method; type: functional
# [3] = Bioavailability in mouse at 3 mg/kg, iv or at 10 mg/kg, po by LC-MS/MS method; type: ADME, organism-based; settings: in vivo
# Summary of the method: (§2)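 Male mice (CD-1) or male Wistar Hannover rats, three per experiment, given a 15 min iv infusion at 3 mg/kg or oral dosing at 10 mg/kg. Vehicle was DMA:TEG:saline 40/40/20 for mice and meglumine/cyclodextrin for rats. Serial jugular blood was taken over 0–24 h, plasma analysed by LC-MS/MS, and a noncompartmental analysis used. Mean values are given.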
# Escherichia coli [4] = test: Antimicrobial activity against Escherichia coli by broth microdilution method; type: functional
# Summary of the method: (§3)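 Broth microdilution following CLSI guidelines. Values under 12.5 μM are averages of three or more replicates.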
# Staphylococcus aureus [5] = test: Antimicrobial activity against Staphylococcus aureus 2792 harboring wild-type GyrA and GyrB R144A mutant by broth microdilution method; type: functional
# [6] = AUC in Wistar Hannover rat at 750 mg/kg, po dosed once daily for 14 days measured on day 14; type: ADME, organism-based; set-up: dose 750 mg/kg, route oral; settings: plasma
# Summary of the method: (§4)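 Wistar Hannover rats, 2 males and 2 females per dose, dosed orally once daily for 14 days at 250, 500 or 750 mg/kg/day. Vehicle was 0.2 M meglumine/20% hydroxypropyl-β-cyclodextrin. Blood was sampled on day 14 and exposure measured in blood. Animals were killed after sampling without necropsy.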
# [7] = AUC in Wistar Hannover rat at 500 mg/kg, po dosed once daily for 14 days measured on day 14; type: ADME, organism-based; set-up: dose 500 mg/kg, route oral; settings: plasma; summary of the method: as §4
# [8] = Bioavailability in rat at 3 mg/kg, iv or at 10 mg/kg, po by LC-MS/MS method; type: ADME, organism-based; settings: in vivo; summary of the method: as §2
# [9] = Cmax in Wistar Hannover rat at 750 mg/kg, po dosed once daily for 14 days measured on day 14; type: ADME, organism-based; set-up: dose 750 mg/kg, route oral; settings: in vivo; summary of the method: as §4
# Streptococcus pneumoniae [10] = test: Antimicrobial activity against wild-type Streptococcus pneumoniae 548 by broth microdilution method; type: functional; summary of the method: as §3
# [11] = Cmax in Wistar Hannover rat at 250 mg/kg, po dosed once daily for 14 days measured on day 14; type: ADME, organism-based; set-up: dose 250 mg/kg, route oral; settings: in vivo; summary of the method: as §4
# [12] = AUC in Wistar Hannover rat at 250 mg/kg, po dosed once daily for 14 days measured on day 14; type: ADME, organism-based; set-up: dose 250 mg/kg, route oral; settings: plasma; summary of the method: as §4
# Staphylococcus aureus [13] = test: Antimicrobial activity against methicillin-sensitive Staphylococcus aureus ARC516 infected in immunocompetant mouse assessed as reduction in CFU at AUC of 70 ug.hr/mL compound administered as single ip dose starting 2 hrs after infection relative to untreated control; type: functional
# Summary of the method: (§5)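 CD-1 mouse thighs were infected with mid-log S. aureus ARC516 at a target inoculum of 5 × 10⁵ CFU. Groups of five received IP compound in DMA:TEG:saline 40/40/20%, starting 2 h post-infection; a vehicle group served as control. Mice were killed 24 h after treatment start, and thigh homogenates were plated on tryptic soy agar (37 °C, overnight) for CFU/g. Free exposure was corrected for mouse plasma protein binding.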
# Staphylococcus aureus [14] = test: Antimicrobial activity against methicillin-sensitive Staphylococcus aureus by broth microdilution method in presence of 50% human serum; type: functional
# Summary of the method: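 CLSI broth microdilution against methicillin-sensitive S. aureus, run with 50% human serum added to the medium to reflect plasma protein binding. Values under 12.5 μM are averages of three or more replicates.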
# Staphylococcus aureus [15] = test: Inhibition of DNA synthesis in methicillin-sensitive Staphylococcus aureus by [3H]-thymidine incorporation assay; type: functional, organism-based
# Staphylococcus aureus [16] = test: Antimicrobial activity against methicillin-sensitive Staphylococcus aureus ARC516 infected in immunocompetant mouse assessed as reduction in CFU at free AUC of 13 ug.hr/mL compound administered as single ip dose starting 2 hrs after infection relative to untreated control; type: functional; summary of the method: as §5
# [17] = Toxicity in po dosed Wistar Hannover rat administered administered once daily for 14 days; type: organism-based; settings: in vivo
# Summary of the method: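 Repeat-dose oral study in Wistar Hannover rats, three males and three females per group, dosed once daily for 14 days at 0, 250, 500 or 750 mg/kg/day and necropsied on day 15. Endpoints were clinical signs, body weight, food intake, temperature, hematology, plasma chemistry, toxicokinetics, and gross and microscopic pathology.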
# Staphylococcus aureus [18] = test: Antimicrobial activity against Staphylococcus aureus 2375 harboring GyrA S84L mutant, GyrB R144A mutant and ParC S80Y/E84G/V693M mutant and ParE N141S mutant by broth microdilution method; type: functional
# Rattus norvegicus [19] = test: fCmax in Wistar Hannover rat at 500 mg/kg, po dosed once daily for 14 days measured on day 14; type: ADME, organism-based; set-up: dose 500 mg/kg, route oral; settings: in vivo, 336 h
# Staphylococcus aureus [20] = test: Antimicrobial activity against methicillin-sensitive Staphylococcus aureus ARC516 infected in immunosupressed mouse assessed as reduction in CFU at AUC of 120 ug.hr/mL compound administered as single ip dose starting 2 hrs after infection relative to untreated control; type: functional
# Summary of the method: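 Mice were made neutropenic with IP cyclophosphamide, 150 mg/kg at day −4 and 100 mg/kg at day −1. CD-1 thighs were then infected with mid-log S. aureus ARC516 (target 5 × 10⁵ CFU). Groups of five received IP compound in DMA:TEG:saline 40/40/20%, starting 2 h post-infection, alongside vehicle controls. At 24 h after treatment start, thigh homogenates were plated on tryptic soy agar (37 °C, overnight) for CFU/g.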
# [21] = Clearance in rat at 3 mg/kg, iv or at 10 mg/kg, po by LC-MS/MS method; type: ADME, organism-based; settings: in vivo; summary of the method: as §2
# Escherichia coli [22] = test: Antimicrobial activity against tolC-deficient Escherichia coli by broth microdilution method; type: functional; summary of the method: as §3
# [23] = molecular target: DNA topoisomerase 2-alpha (Homo sapiens, UniProt P11388); test: Inhibition of human topoisomerase 2alpha
# Staphylococcus aureus [24] = test: Antimicrobial activity against wild-type Staphylococcus aureus 516 by broth microdilution method; type: functional; summary of the method: as §3
# Staphylococcus aureus [25] = test: Antimicrobial activity against methicillin-resistant and quinolone-resistant Staphylococcus aureus by broth microdilution method; type: functional; summary of the method: as §3
# [26] = Fraction unbound in human plasma at 10 uM after 16 hrs by LC-MS/MS analysis; type: ADME, cell-free; summary of the method: as §1
# Rattus norvegicus [27] = test: Toxicity in Wistar Hannover rat at 1000 mg/kg, po administered as single dose; type: organism-based; set-up: dose 1000 mg/kg, route oral; settings: in vivo
# Summary of the method: (§6)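 Single-dose oral phase in groups of three male Wistar Hannover rats, at doses up to 1000 mg/kg. Vehicle was 0.2 M meglumine/20% hydroxypropyl-β-cyclodextrin.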
# Staphylococcus aureus [28] = test: Antimicrobial activity against methicillin-sensitive Staphylococcus aureus ARC516 infected in immunocompetant mouse administered as single ip dose starting 2 hrs after infection; type: functional, organism-based
# [29] = Solubility of the compound; type: physicochemical
# [30] = Fraction unbound in mouse plasma at 10 uM after 16 hrs by LC-MS/MS analysis; type: ADME, cell-free; summary of the method: as §1
# [31] = Cmax in Wistar Hannover rat at 500 mg/kg, po dosed once daily for 14 days measured on day 14; type: ADME, organism-based; set-up: dose 500 mg/kg, route oral; settings: in vivo; summary of the method: as §4
# Streptococcus pneumoniae [32] = test: Antimicrobial activity against Streptococcus pneumoniae by broth microdilution method; type: functional; summary of the method: as §3
# [33] = Toxicity in po dosed Wistar Hannover rat administered as single dose; type: organism-based; settings: in vivo; summary of the method: as §6
# DNA topoisomerase 2-alpha, sequence (P11388 whole entry): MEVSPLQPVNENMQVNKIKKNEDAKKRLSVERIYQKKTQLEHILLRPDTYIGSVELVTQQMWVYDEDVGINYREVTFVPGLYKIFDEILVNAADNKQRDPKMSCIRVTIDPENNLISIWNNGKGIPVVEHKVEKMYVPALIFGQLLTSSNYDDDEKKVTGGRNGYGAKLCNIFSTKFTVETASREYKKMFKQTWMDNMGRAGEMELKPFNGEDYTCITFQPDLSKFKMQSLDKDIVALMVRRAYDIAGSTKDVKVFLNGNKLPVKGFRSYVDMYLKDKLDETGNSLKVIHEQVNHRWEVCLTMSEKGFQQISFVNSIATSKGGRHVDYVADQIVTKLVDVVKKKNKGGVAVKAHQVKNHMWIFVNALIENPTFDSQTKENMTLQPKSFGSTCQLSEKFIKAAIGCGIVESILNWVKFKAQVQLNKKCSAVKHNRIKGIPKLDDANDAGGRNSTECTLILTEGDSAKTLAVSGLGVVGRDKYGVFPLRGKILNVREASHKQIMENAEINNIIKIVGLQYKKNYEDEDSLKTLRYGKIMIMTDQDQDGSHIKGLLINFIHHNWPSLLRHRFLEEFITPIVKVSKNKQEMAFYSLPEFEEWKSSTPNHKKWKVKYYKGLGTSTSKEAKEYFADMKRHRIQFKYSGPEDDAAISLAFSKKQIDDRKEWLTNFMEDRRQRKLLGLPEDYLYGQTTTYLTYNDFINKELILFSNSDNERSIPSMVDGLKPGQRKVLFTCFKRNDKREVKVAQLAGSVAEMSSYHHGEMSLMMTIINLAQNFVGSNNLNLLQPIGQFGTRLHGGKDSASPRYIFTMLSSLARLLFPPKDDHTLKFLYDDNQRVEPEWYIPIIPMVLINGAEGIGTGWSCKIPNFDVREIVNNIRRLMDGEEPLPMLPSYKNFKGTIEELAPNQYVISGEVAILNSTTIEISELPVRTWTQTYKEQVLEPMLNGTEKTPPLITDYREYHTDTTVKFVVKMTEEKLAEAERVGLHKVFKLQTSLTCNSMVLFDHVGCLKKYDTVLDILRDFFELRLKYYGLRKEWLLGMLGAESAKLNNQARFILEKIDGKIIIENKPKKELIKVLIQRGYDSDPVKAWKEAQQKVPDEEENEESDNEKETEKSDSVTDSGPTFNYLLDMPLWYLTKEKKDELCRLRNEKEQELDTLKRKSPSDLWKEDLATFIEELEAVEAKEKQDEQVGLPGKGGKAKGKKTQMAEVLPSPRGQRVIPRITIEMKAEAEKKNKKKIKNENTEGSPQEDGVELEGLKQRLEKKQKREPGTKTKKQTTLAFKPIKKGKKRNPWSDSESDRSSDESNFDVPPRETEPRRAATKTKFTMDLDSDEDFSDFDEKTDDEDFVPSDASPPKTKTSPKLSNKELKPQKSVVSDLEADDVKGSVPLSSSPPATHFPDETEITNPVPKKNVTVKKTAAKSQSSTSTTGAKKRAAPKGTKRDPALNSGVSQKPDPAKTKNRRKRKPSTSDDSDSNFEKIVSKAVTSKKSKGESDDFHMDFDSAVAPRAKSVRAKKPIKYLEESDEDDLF
compound,measurement,setting,value
Cc1noc2c(F)c3c(cc12)CC1(C(=O)NC(=O)NC1=O)[C@H]1[C@H](C)O[C@H](C)CN31,"fraction unbound at 16 h, 10 µM",[1],0.16
same,MIC,Streptococcus pneumoniae [2],2 µg/mL
same,bioavailability,[3],58%
same,MIC,Escherichia coli [4],45 µM
same,MIC,Staphylococcus aureus [5],0.5 µg/mL
same,AUC at 336 h,[6],4600 µM·h
same,AUC at 336 h,[7],4400 µM·h
same,bioavailability,[8],71%
same,Cmax,[9],487 µM
same,MIC,Streptococcus pneumoniae [10],4 µg/mL
same,Cmax,[11],290 µM
same,AUC at 336 h,[12],2300 µM·h
same,fold change (FC),Staphylococcus aureus [13],3
same,MIC,Staphylococcus aureus [14],3.1 µM
same,IC50,Staphylococcus aureus [15],0.06 µg/mL
same,fold change (FC),Staphylococcus aureus [16],3
same,NOAEL at 336 h,[17],500 mg/kg
same,MIC,Staphylococcus aureus [18],0.5 µg/mL
same,fCmax,Rattus norvegicus [19],70 µmol/L
same,fold change (FC),Staphylococcus aureus [20],3
same,clearance,[21],32 mL/min/kg
same,MIC,Escherichia coli [22],≤ 0.2 µM
same,IC50,[23],50 µM
same,MIC,Staphylococcus aureus [24],0.5 µg/mL
same,MIC,Staphylococcus aureus [25],2 µM
same,"fraction unbound at 16 h, 10 µM",[26],0.094
same,Activity,Rattus norvegicus [27],Toxic
same,Activity,Staphylococcus aureus [28],Dose-dependent effect
same,solubility,[29],> 1000 µM
same,"fraction unbound at 16 h, 10 µM",[30],0.19
same,Cmax,[31],440 µM
same,MIC,Streptococcus pneumoniae [32],8.8 µM
same,MTD,[33],≤ 750 mg/kg
